Assay results: ChEMBL document CHEMBL1765011, “Synthesis and c-Met kinase inhibition of 3,5-disubstituted and 3,5,7-trisubstituted quinolines: identification of 3-(4-acetylpiperazin-1-yl)-5-(3-nitrobenzylamino)-7- (trifluoromethyl)quinoline as a novel anticancer agent” (J Med Chem, 2011)

What was measured:
[1] = target: T1, Hepatocyte growth factor receptor (Homo sapiens, UniProt P08581); assay: Inhibition of purified recombinant c-Met after 60 mins by ELISA
[2] = test system: BaF3; assay: Antiproliferative activity against mouse BAF3 cells expressing TPR-Met after 72 hrs in absence of IL-3; format: functional, cell-based; conditions: BaF3, 72 h
How it was run: (§1)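 Cells were seeded and exposed next day to a range of compound concentrations for 72 h. Proliferation was read by sulforhodamine B or MTT assay, and IC50 derived.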

[3] = test system: NIH3T3; assay: Antiproliferative activity against mouse NIH/3T3 cells after 72 hrs; format: functional, cell-based; conditions: NIH3T3, 72 h; how it was run: as §1
[4] = Oral bioavailability in mouse at 20 mg/kg; format: ADME, organism-based; conditions: in vivo
[5] = target: Hepatocyte growth factor receptor (Mus musculus) (UniProt P16056); assay: Inhibition of TPR-MET autophosphorylation in mouse BaF3 cells after 4 hrs by Western blotting; format: cell-based
Sequence of Hepatocyte growth factor receptor (Mus musculus) (P16056 whole entry): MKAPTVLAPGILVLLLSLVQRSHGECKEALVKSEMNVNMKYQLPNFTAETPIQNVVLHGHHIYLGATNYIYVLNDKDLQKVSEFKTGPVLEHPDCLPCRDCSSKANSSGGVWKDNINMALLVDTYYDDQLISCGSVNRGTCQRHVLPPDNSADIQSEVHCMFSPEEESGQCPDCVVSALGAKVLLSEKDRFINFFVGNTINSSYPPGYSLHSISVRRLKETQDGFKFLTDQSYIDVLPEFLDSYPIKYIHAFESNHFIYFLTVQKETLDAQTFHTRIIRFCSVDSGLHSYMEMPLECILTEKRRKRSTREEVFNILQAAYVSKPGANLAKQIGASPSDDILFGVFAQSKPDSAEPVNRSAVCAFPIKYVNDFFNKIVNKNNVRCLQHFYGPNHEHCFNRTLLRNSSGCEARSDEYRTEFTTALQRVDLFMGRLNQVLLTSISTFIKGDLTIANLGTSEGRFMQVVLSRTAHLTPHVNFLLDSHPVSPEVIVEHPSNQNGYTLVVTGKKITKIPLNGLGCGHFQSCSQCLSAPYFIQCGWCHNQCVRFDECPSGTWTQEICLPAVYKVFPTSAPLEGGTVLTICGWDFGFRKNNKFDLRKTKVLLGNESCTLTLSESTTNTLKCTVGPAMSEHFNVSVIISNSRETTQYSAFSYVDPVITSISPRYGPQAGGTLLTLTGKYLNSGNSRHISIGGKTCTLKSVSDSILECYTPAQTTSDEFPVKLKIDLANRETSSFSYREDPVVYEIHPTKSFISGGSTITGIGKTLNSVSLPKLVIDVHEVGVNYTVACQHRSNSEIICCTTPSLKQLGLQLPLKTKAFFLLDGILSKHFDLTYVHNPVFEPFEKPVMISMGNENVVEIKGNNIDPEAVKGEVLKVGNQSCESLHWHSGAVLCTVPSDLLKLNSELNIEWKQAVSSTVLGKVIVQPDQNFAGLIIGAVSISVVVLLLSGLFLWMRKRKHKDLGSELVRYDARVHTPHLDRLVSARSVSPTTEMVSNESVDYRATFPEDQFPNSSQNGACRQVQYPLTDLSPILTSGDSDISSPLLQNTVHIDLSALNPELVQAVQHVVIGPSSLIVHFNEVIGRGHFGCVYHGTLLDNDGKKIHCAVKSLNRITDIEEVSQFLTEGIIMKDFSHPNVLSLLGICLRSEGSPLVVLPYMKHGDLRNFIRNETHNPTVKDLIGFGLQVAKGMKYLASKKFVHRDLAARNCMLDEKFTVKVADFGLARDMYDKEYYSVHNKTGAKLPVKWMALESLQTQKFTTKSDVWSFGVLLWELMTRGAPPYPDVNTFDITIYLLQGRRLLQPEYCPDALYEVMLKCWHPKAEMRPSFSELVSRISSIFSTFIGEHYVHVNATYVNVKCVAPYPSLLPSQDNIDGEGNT
How it was run: (§2)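 Exponentially growing cells were treated with compound for 4 h at 37 °C and lysed in SDS sample buffer. Lysates were run on 10% SDS-PAGE and blotted to nitrocellulose. Blots were probed for phospho-c-Met and total c-Met, with GAPDH as loading control, and detected by ECL.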

[6] = test system: NIH3T3; assay: Antiproliferative activity against mouse NIH/3T3 cells expressing TPR-Met after 72 hrs; format: functional, cell-based; conditions: NIH3T3, 72 h; how it was run: as §1
[7] = Volume of distribution at steady state in mouse at 10 mg/kg, iv; format: ADME, organism-based; parameters: dose 10 mg/kg, route intravenous; conditions: in vivo, read-out: Vdss
[8] = AUC (0 to infinity) in mouse at 20 mg/kg, po; format: ADME, organism-based; parameters: dose 20 mg/kg, route oral, time infinity; conditions: plasma
How it was run: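 Mice dosed orally at 20 mg/kg in DMSO/Tween 80/normal saline vehicle; plasma concentration-time profile used to derive AUC0-∞. Values are the average of three runs.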

[9] = Tmax in mouse at 20 mg/kg, po; format: ADME, organism-based; parameters: dose 20 mg/kg, route oral; conditions: in vivo
[10] = Half life in mouse at 10 mg/kg, iv; format: ADME, organism-based; parameters: dose 10 mg/kg, route intravenous; conditions: in vivo
How it was run: (§3)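 Single iv dose of 10 mg/kg to mice, vehicle DMSO/Tween 80/normal saline. Clearance and half-life were derived from plasma concentration-time data. Average of three runs.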

[11] = Cmax in mouse at 20 mg/kg, po; format: ADME, organism-based; parameters: dose 20 mg/kg, route oral; conditions: in vivo
How it was run: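 Oral 20 mg/kg single dose to mice, vehicle DMSO/Tween 80/normal saline. Cmax was read from the plasma concentration-time profile. Average of three runs.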

[12] = test system: BaF3; assay: Antiproliferative activity against mouse BAF3 cells expressing TPR-Met after 72 hrs in presence of IL-3; format: functional, cell-based; conditions: BaF3, 72 h; how it was run: as §1
[13] = Clearance in mouse at 10 mg/kg, iv; format: ADME, organism-based; parameters: dose 10 mg/kg, route intravenous; conditions: in vivo; how it was run: as §3
[14] = target: Hepatocyte growth factor receptor (Mus musculus) (UniProt P16056); assay: Inhibition of TPR-MET autophosphorylation in mouse NIH3T3 cells after 4 hrs by Western blotting; format: cell-based; how it was run: as §2
[15] = test system: NCI-H441; assay: Antiproliferative activity against human NCI-H441 cells after 72 hrs; conditions: NCI-H441, 72 h
[16] = test system: BXPC-3; assay: Antiproliferative activity against human BxPC3 cells after 72 hrs; conditions: BXPC-3, 72 h
[17] = test system: MCF7; assay: Antiproliferative activity against human MCF7 cells after 72 hrs; conditions: MCF7, 72 h
[18] = test system: NCI-H1993; assay: Antiproliferative activity against human NCI-H1993 cells after 72 hrs; conditions: NCI-H1993, 72 h
[19] = test system: MDA-MB-231; assay: Antiproliferative activity against human MDA-MB-231 cells after 72 hrs; conditions: MDA-MB-231, 72 h
[20] = test system: SNU1; assay: Antiproliferative activity against human SNU1 cells after 72 hrs; conditions: SNU1, 72 h
[21] = test system: MKN-45; assay: Antiproliferative activity against human MKN45 cells after 72 hrs; conditions: MKN-45, 72 h
[22] = test system: SNU-5; assay: Antiproliferative activity against human SNU5 cells after 72 hrs; conditions: SNU-5, 72 h
[23] = target: T1, Hepatocyte growth factor receptor; assay: Inhibition of purified recombinant c-Met at 10 uM after 60 mins by ELISA
[24] = Clearance in mouse at 2.5 mg/kg, iv; format: ADME, organism-based; parameters: dose 2.5 mg/kg, route intravenous; conditions: in vivo
How it was run: (§4)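 Single iv dose to mice in DMSO/Tween 80/normal saline vehicle, reduced to 2.5 mg/kg because of poor solubility. Clearance and half-life were taken from plasma concentration-time data. Average of three runs.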

[25] = Half life in mouse at 2.5 mg/kg, iv; format: ADME, organism-based; parameters: dose 2.5 mg/kg, route intravenous; conditions: in vivo; how it was run: as §4
[26] = Volume of distribution at steady state in mouse at 2.5 mg/kg, iv; format: ADME, organism-based; parameters: dose 2.5 mg/kg, route intravenous; conditions: in vivo, read-out: Vdss

T1 sequence (P08581 whole entry): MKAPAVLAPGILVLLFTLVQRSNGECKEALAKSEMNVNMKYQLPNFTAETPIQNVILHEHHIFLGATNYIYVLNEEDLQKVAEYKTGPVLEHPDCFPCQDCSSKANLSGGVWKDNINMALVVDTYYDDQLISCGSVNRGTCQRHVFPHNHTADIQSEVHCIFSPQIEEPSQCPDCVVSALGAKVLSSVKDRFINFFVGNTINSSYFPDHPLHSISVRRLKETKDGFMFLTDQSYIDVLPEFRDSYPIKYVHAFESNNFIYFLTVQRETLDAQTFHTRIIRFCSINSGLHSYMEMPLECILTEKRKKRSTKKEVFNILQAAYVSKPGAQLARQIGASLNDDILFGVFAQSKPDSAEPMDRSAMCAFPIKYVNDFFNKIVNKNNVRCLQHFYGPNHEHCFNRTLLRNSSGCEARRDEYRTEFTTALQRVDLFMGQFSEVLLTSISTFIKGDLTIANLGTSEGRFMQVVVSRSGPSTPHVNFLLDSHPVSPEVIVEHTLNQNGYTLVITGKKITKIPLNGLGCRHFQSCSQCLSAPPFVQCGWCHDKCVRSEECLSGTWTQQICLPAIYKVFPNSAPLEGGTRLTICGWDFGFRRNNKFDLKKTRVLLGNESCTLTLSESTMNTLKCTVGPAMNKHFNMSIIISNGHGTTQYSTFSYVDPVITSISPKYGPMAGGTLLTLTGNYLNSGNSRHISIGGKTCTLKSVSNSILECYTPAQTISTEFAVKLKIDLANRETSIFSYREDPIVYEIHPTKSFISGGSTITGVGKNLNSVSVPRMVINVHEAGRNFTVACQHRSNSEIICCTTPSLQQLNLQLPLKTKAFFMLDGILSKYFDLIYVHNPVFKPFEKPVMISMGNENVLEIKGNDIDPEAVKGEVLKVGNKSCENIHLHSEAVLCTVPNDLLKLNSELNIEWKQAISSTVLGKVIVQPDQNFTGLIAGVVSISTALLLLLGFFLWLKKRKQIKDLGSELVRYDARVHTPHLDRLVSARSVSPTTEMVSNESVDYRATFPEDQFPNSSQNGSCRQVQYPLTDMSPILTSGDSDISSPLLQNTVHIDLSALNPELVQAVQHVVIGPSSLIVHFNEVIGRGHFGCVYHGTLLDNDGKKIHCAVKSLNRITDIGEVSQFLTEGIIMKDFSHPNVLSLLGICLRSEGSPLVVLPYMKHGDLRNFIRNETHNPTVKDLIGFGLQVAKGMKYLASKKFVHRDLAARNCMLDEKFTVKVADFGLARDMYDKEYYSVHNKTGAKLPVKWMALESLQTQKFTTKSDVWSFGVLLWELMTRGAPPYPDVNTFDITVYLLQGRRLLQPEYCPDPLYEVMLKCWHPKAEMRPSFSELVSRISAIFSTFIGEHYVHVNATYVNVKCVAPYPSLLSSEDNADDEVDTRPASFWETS

SMILES: CN1CCN(c2cnc3cccc(NC(=O)c4cccn(-c5ccc(F)cc5)c4=O)c3c2)CC1
- IC50 [1]: 5300 nM

SMILES: CCOC(=O)CN1CCN(c2cnc3cc(C(F)(F)F)cc(NCc4cccc([N+](=O)[O-])c4)c3c2)CC1
- IC50 [2]: 1400 nM
- IC50 [1]: 0.77 nM
- IC50 [3]: ≥ 50 µM
- bioavailability [4]: 8.2%
- inhibition [5]: Dose-dependent effect
- IC50 [6]: 5.9 µM
- Vd [7]: 1.36 L/kg
- AUC(0-inf) [8]: 700 ng·h/mL
- Tmax [9]: 30 min
- half-life [10]: 67.8 min
- Cmax [11]: 279 ng/mL
- IC50 [12]: 14.1 µM
- clearance [13]: 40.5 mL/min/kg
- inhibition [14]: Dose-dependent effect

SMILES: Cc1[nH]c(/C=C2\C(=O)Nc3ccc(S(=O)(=O)N(C)c4cccc(Cl)c4)cc32)c(C)c1C(=O)N1CCN(C)CC1
- IC50 [2]: 530 nM
- IC50 [15]: 13 µM
- IC50 [16]: 16 µM
- IC50 [1]: 14 nM
- IC50 [17]: 6.2 µM
- IC50 [3]: ≥ 50 µM
- IC50 [6]: 6.5 µM
- IC50 [18]: 7.3 µM
- IC50 [19]: 11 µM
- IC50 [20]: 7 µM
- IC50 [21]: 1300 nM
- IC50 [12]: 6.4 µM
- IC50 [22]: 800 nM

SMILES: CN1CCN(c2cnc3cccc(NC(=O)Nc4cccc([N+](=O)[O-])c4)c3c2)CC1
- inhibition [23]: 25.2%

SMILES: CN1CCN(c2cnc3cccc(-c4cccc([N+](=O)[O-])c4)c3c2)CC1
- IC50 [1]: 2300 nM

SMILES: CS(=O)(=O)N1CCN(c2cnc3cc(C(F)(F)F)cc(NCc4cccc([N+](=O)[O-])c4)c3c2)CC1
- IC50 [2]: 8800 nM
- clearance [24]: 43.3 mL/min/kg
- IC50 [1]: 0.82 nM
- half-life [25]: 58.2 min
- IC50 [3]: ≥ 50 µM
- bioavailability [4]: 3.7%
- Vd [26]: 1.72 L/kg
- inhibition [5]: Dose-dependent effect
- IC50 [6]: 2.2 µM
- AUC(0-inf) [8]: 366 ng·h/mL
- Tmax [9]: 79.8 min
- Cmax [11]: 59.3 ng/mL
- IC50 [12]: ≥ 50 µM
- inhibition [14]: Dose-dependent effect

SMILES: CN1CCN(c2cnc3cc(C(F)(F)F)cc(NCc4cccnc4)c3c2)CC1
- IC50 [1]: 160 nM

SMILES: CCN1CCN(c2cnc3cc(C(F)(F)F)cc(NCc4ccc(F)cc4)c3c2)CC1
- IC50 [1]: 10000 nM

SMILES: CN1CCN(c2cnc3cccc(-c4ccc5ccccc5c4)c3c2)CC1
- IC50 [1]: 5800 nM

SMILES: CC(=O)N1CCN(c2cnc3cccc(NS(=O)(=O)c4cccc([N+](=O)[O-])c4)c3c2)CC1
- IC50 [1]: 2560 nM

SMILES: CCN1CCN(c2cnc3cc(C(F)(F)F)cc(NCc4cccc([N+](=O)[O-])c4)c3c2)CC1
- IC50 [2]: 370 nM
- IC50 [1]: 1.01 nM
- IC50 [3]: 13.2 µM
- inhibition [5]: Dose-dependent effect
- IC50 [6]: 2.6 µM
- IC50 [12]: 10.1 µM
- inhibition [14]: Dose-dependent effect

SMILES: CCN1CCN(c2cnc3cc(C(F)(F)F)cc(NCc4cccc(O)c4)c3c2)CC1
- IC50 [1]: 230 nM

SMILES: O=C(O)CN1CCN(c2cnc3cc(C(F)(F)F)cc(NCc4cccc([N+](=O)[O-])c4)c3c2)CC1
- IC50 [1]: 4.4 nM

SMILES: O=[N+]([O-])c1cccc(CNc2cc(C(F)(F)F)cc3ncc(N4CCN(S(=O)(=O)C5CC5)CC4)cc23)c1
- IC50 [2]: 500 nM
- IC50 [1]: 0.84 nM
- IC50 [3]: ≥ 50 µM
- inhibition [5]: Dose-dependent effect
- IC50 [6]: 1.4 µM
- IC50 [12]: ≥ 50 µM
- inhibition [14]: Dose-dependent effect

SMILES: CCN1CCN(c2cnc3cc(NCc4cccc([N+](=O)[O-])c4)cc(C(F)(F)F)c3c2)CC1
- inhibition [23]: 46.6%

SMILES: CN1CCN(c2cnc3cccc(OCc4cccc([N+](=O)[O-])c4)c3c2)CC1
- IC50 [1]: 140 nM

SMILES: O=[N+]([O-])c1cccc(CNc2cc(C(F)(F)F)cc3ncc(N4CCOCC4)cc23)c1
- IC50 [2]: 4200 nM
- IC50 [1]: 0.72 nM
- IC50 [3]: ≥ 50 µM
- inhibition [5]: Dose-dependent effect
- IC50 [6]: 4 µM
- IC50 [12]: ≥ 50 µM
- inhibition [14]: Dose-dependent effect

SMILES: CC(C)(C)OC(=O)N1CCN(c2cnc3cc(C(F)(F)F)cc(NCc4cccc([N+](=O)[O-])c4)c3c2)CC1
- IC50 [1]: 10.6 nM

SMILES: CN1CCN(c2cnc3cccc(-c4cccc(O)c4)c3c2)CC1
- inhibition [23]: 30.7%

SMILES: CC(=O)N1CCN(c2cnc3cccc(NCc4cccc([N+](=O)[O-])c4)c3c2)CC1
- IC50 [1]: 110 nM

SMILES: CN1CCN(c2cnc3cc(C(F)(F)F)cc(NCc4cccc(F)c4)c3c2)CC1
- IC50 [1]: 450 nM

SMILES: CN1CCN(c2cnc3cc(C(F)(F)F)cc(NS(=O)(=O)c4cccc([N+](=O)[O-])c4)c3c2)CC1
- IC50 [1]: 99 nM

SMILES: CN1CCN(c2cnc3cccc(OC(=O)c4cccc([N+](=O)[O-])c4)c3c2)CC1
- inhibition [23]: 7.3%

SMILES: COC(=O)N1CCN(c2cnc3cc(C(F)(F)F)cc(NCc4cccc([N+](=O)[O-])c4)c3c2)CC1
- IC50 [1]: 43 nM

SMILES: CN1CCN(c2cnc3cccc(NS(=O)(=O)c4cccc([N+](=O)[O-])c4)c3c2)CC1
- IC50 [1]: 3440 nM

SMILES: CN1CCN(c2cnc3cccc(OCc4cccc(F)c4)c3c2)CC1
- inhibition [23]: 25.8%

SMILES: CN1CCN(c2cnc3cccc(OCc4cccc(C#N)c4)c3c2)CC1
- IC50 [1]: 12300 nM

SMILES: O=[N+]([O-])c1cccc(CNc2cc(C(F)(F)F)cc3ncc(N4CCNCC4)cc23)c1
- IC50 [1]: 2.2 nM

SMILES: CC(=O)N1CCN(c2cnc3cccc(NC(=S)Nc4cccc([N+](=O)[O-])c4)c3c2)CC1
- inhibition [23]: 13.9%

SMILES: CCN1CCN(c2cnc3cc(C(F)(F)F)cc(NCc4cccc(C#N)c4)c3c2)CC1
- IC50 [1]: 5.6 nM

SMILES: CN1CCN(c2cnc3cccc(NCc4cccc([N+](=O)[O-])c4)c3c2)CC1
- IC50 [1]: 166 nM

SMILES: CN1CCN(c2cnc3cccc(-c4ccco4)c3c2)CC1
- IC50 [1]: 12700 nM

SMILES: CN1CCN(c2cnc3cccc(-c4ccc(F)cc4)c3c2)CC1
- inhibition [23]: 29.9%

SMILES: CN1CCN(c2cnc3cc(C(F)(F)F)cc(OCc4cccc([N+](=O)[O-])c4)c3c2)CC1
- IC50 [1]: 2.7 nM

SMILES: CN1CCN(c2cnc3cccc(-c4cccs4)c3c2)CC1
- IC50 [1]: 14300 nM

SMILES: O=[N+]([O-])c1cccc(CNc2cc(C(F)(F)F)cc3ncc(N4CCCCC4)cc23)c1
- IC50 [1]: 3.4 nM

SMILES: CN1CCN(c2cnc3cccc(NC(=S)Nc4cccc([N+](=O)[O-])c4)c3c2)CC1
- inhibition [23]: 12.4%

SMILES: CN1CCN(c2cnc3cc(NCc4cccc([N+](=O)[O-])c4)cc(C(F)(F)F)c3c2)CC1
- inhibition [23]: 8.9%

SMILES: CN1CCN(c2cnc3cccc(OC(=O)c4cccn(-c5ccc(F)cc5)c4=O)c3c2)CC1
- inhibition [23]: 12.6%

SMILES: CC(=O)N1CCN(c2cnc3cccc(NC(=O)Nc4cccc([N+](=O)[O-])c4)c3c2)CC1
- IC50 [1]: 22400 nM

SMILES: CN1CCN(c2cnc3cccc(OS(=O)(=O)c4cccc([N+](=O)[O-])c4)c3c2)CC1
- IC50 [1]: 1200 nM
